Results on four molecules are retold here after publication PMC11128822 (Heliyon, 2024).

Data set [1] concerns SARS-CoV-2. As to the kind of experiment: Lung histology of infected hamsters. The data set is classed as in vivo, Syrian hamsters. An outline of the steps: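 Infected hamsters were dosed every 12 h from the time of infection. MOV was given by oral gavage under isoflurane in water with 10 % PEG400 and 2.5 % Kolliphor EL. FAV was given intraperitoneally to awake animals. Euthanasia was on D5. Lungs were collected after intratracheal instillation of 4 % formaldehyde, fixed 72 h at room temperature and paraffin-embedded. Lesions were graded semi-quantitatively (up to 4 = severe), and scores were summed.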

Data set [2] concerns SARS-CoV-2. As to the kind of experiment: microbe, parasite or virus in culture. The settings on record: for viral infectious titres at the apical side of HAE vs virus control: D2 to D4. The data set is classed as cell-based, human.
In data set [3] the test system is SARS-CoV-2. The data set is classed as cell-based, human. Particulars: D2 to D4.
Data set [4] deals with SARS-CoV-2. The class given is in vivo, Syrian hamsters. The settings on record: for reduction of lung infectious viral titers vs untreated: 300 mg/kg/day BID oral, D3.
Data set [5] relates to SARS-CoV-2. The class given is in vivo, Syrian hamsters.
For data set [6], the system named is SARS-CoV-2. The class given is in vivo, Syrian hamsters. The settings on record: 150, 300, 400 mg/kg/day BID, from D0, D3.
Data set [7] deals with cytokines in lungs. Kind of data set: Expression level of seven cytokines in lungs. The class given is in vivo, Syrian hamsters. Particulars: 300 mg/kg/day BID from D0, D5.
The test system of data set [8] is SARS-CoV-2 genome. The class given is in vivo, Syrian hamsters. The settings on record: hamster lungs.
Data set [9] relates to SARS-CoV-2 genome. As to the kind of experiment: Sequence analysis of the full-length viral genome in HAE supernatants. The data set is classed as cell-based, human.
Data set [10] concerns COVID-19. The settings on record: phase 3 MOVE OUT trial; cited from earlier work.
The test system of data set [11] is COVID-19. Particulars: PANORAMIC trial, cited from earlier work.
Data set [12] in a line: Molnupiravir pharmacokinetics: NHC trough concentration in plasma and lung. The class given is in vivo, Syrian hamsters. The gist of the method: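 MOV was given by oral gavage every 12 h, with the first dose at infection (D0), 12 h before (D-1) or 12 h after (D1). Hamsters were euthanised 15 h after the last dose on D3, giving trough values. Samples were EDTA plasma and lung lobes homogenised in 0.9 % NaCl. NHC was extracted with acetonitrile and quantified by UPLC-MS/MS (LLOQ 5 ng/mL). The partition coefficient was the lung:plasma concentration ratio.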

Like-named read-outs stand apart in the source and are kept apart here.

The term IC50 denotes the concentration that gives 50% inhibition. The low end stands for greater potency in that assay, the high end for weaker potency in that assay.

Regarding `NC(=O)c1nc(F)c[nH]c1=O` [FAV, Favipiravir], the “cumulative pathological scores vs untreated group” value in data set [1] (FAV intraperitoneally 925 mg/kg/day BID, lungs at D5) is “significantly different score”.
Regarding `CC(C)C(=O)OC[C@H]1O[C@@H](n2ccc(NO)nc2=O)[C@H](O)[C@@H]1O` [MOV, molnupiravir], the “viral infectious titres at the apical side of HAE vs virus control” value (shortened to “viral infectious titres … vs virus control”) in data set [2] (0.3 μM) is on record as “significant decrease in infectious titres was observed only at D3”. Moreover, the “viral infectious titres … vs virus control” value in data set [2] (1 μM) is “Significant decrease”. The “viral infectious titres … vs virus control” value in data set [2] (3 μM) is reported as “Significant decrease”. The IC50 in data set [2] (Severe acute respiratory syndrome coronavirus 2, in Homo sapiens) was 1000 nM. Moreover, the “viral RNA yields at the apical side of HAE vs virus control” value (“viral RNA yields … vs virus control” below) in data set [3] (0.3 μM) is “no significant reduction”. Moreover, the “viral RNA yields … vs virus control” value in data set [3] (1 μM) was “significant reduction was observed at D3 and D4”. Further, the “viral RNA yields … vs virus control” value in data set [3] (3 μM) is listed as “significant decrease”. The “infectious titers in clarified lung homogenates vs untreated animals” value in data set [4] (150, 300 and 400 mg/kg/day BID oral, from D0, lungs at D3) is listed as “significantly lower”. Further, the “lung particle-to-infectious unit ratio vs untreated” value in data set [4] (dose assessment experiment, 150-400 mg/kg/day BID) is recorded as “No significant differences”. For the same molecule, the “reduction of lung infectious viral titers vs untreated” value in data set [4] (pre-emptive (D0)) is 1.03 log10. The “lung particles to infectious unit ratio vs control” value in data set [4] (preventive (D-1), 300 mg/kg/day BID) is reported as “significant elevation”. Further, the “reduction of lung infectious viral titers vs untreated” value in data set [4] (preventive (D-1)) is 1.12 log10. Also, the “viral RNA yields in lungs vs control group” value in [5] (300 mg/kg/day BID, three treated groups (D-1, D0, D1)) was “did not differ significantly”. Besides, the “viral RNA yields in lungs vs untreated animals” value in [5] (150 or 400 mg/kg/day BID oral, from D0, D3) is listed as “significant lower”. Besides, in data set [6], the “RNA viral yields in nasal washes vs untreated animals” value is “no significant differences”. Moreover, in data set [7], the “expression of IL10 in lungs vs vehicle group” value is given as “reduction was not significant”, the “expression of TNF in lungs vs vehicle group” value is recorded as “reduction was not significant”, the “expression of cytokine CCl5 in lungs vs vehicle group” value is listed as “significantly decrease” and the “expression of cytokine CxCl10 in lungs vs vehicle group” value is on record as “significantly decrease”. Besides, the “cumulative pathological scores vs untreated group” value in data set [1] (MOV 300 mg/kg/day BID from D0, lungs at D5) is listed as “no significant difference”. In data set [8] (300 mg/kg/day BID), the “G to A MVs vs untreated group” value was “significant increase”; the “mean frequency of transitions-type MVs vs untreated” value is reported as “higher in the treated group compared to the untreated group, but not significantly”; the “number of MVs with a frequency greater than 10 % vs untreated” value was “significant higher number”. Further, in data set [8] (300 mg/kg/day BID from D0), the “mean number of MVs per genome” value stood at 29.5. In addition, in data set [9] (0.3 μM), the “average number of MVs per genome” value stood at 20 and the “mean frequency of transition-type MVs” value was 0.81. Further, in data set [9] (1 μM), the “average number of MVs per genome” value was 88 and the “mean frequency of transition-type MVs” value amounted to 0.97. In addition, in [9] (3 μM), the “average number of MVs per genome” value turned out to be 18.3 and the “mean frequency of transition-type MVs” value was found to be 0.89. The “increase of type C to U-MVs, exposed vs non-exposed HAE” value in [9] (pooled analysis) is “significance found”. Moreover, the “efficacy in reducing the risk of hospitalisation or death” value in [10] was “modest efficacy”. In [11], the time to recovery result is recorded as “reduced time to recovery” and the viral load result is given as “reduced viral load”. Moreover, the “reduction in the risk of hospitalisation or death” value in data set [11] (vaccinated patients) is reported as “no reduction”.
As for `O=c1nc(NO)ccn1[C@@H]1O[C@H](CO)[C@@H](O)[C@H]1O` [NHC, β-D N4-hydroxycytidine], the “NHC concentration in lung, 400 mg/kg/day BID compared to 150 mg/kg/day BID” value in data set [12] (15 h after last intake) is “significantly higher”. The “NHC plasma trough concentrations” value in [12] (15 h after last intake, MOV 150, 300, 400 mg/kg/day BID oral) is “comparable between doses”. Moreover, the “lung and plasma NHC trough concentrations between treatment strategies” value in data set [12] (MOV 300 mg/kg/day BID from D-1, D0 or D1) is on record as “no difference”. The “Lung partition coefficients (ratio of lung over plasma concentrations)” value in data set [12] (dose assessment experiment, all doses) is recorded as “above 1”. Besides, in [12] (therapeutic strategies experiment, 300 mg/kg/day BID), the pulmonary partition coefficient result was “above 1”.
In the case of `CCC(CC)COC(=O)[C@H](C)N[P@](=O)(OC[C@H]1O[C@@](C#N)(c2ccc3c(N)ncnn23)[C@H](O)[C@@H]1O)Oc1ccccc1` [RDV, Remdesivir], the “infectious titres in HAE” value in data set [2] (10 μM, positive control) is “significantly reduced”.
